According to the M2OR odorant receptor database:
Residue numbers refer to the chain shown, from its start.

Experiments:
Conditions in all cases: stereoisomer not certain
[1] = tested on: T1, O4F15 S149F
T1 sequence (whole entry): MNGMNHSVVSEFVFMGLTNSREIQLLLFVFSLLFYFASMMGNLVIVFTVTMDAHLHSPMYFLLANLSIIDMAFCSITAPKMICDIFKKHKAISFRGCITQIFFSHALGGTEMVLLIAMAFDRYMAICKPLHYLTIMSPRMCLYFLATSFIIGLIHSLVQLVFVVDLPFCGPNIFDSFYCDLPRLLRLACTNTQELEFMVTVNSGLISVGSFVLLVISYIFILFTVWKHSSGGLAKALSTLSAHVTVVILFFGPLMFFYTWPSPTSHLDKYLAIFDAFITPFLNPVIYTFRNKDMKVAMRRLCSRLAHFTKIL
Summary of the method: (§1)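 Assay methods differ from source to source, frequently being transient luciferase assays in mammalian cell lines. For each receptor–molecule pair, the label responsive (active) applies when the original authors judged the measured signal statistically different from baseline, and non-responsive (inactive) applies otherwise.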

[2] = tested on: T2, O4F17
T2 sequence (whole entry): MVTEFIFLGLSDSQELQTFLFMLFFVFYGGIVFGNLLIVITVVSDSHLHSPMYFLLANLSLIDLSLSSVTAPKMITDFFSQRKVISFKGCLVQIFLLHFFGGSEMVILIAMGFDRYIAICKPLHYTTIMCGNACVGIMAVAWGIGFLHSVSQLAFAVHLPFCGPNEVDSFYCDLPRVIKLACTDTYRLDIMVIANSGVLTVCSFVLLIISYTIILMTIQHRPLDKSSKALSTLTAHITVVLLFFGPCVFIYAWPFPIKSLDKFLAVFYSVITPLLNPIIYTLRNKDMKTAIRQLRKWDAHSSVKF
Summary of the method: as §1

[3] = tested on: T3, O4F17; remark: listed apart in the source
T3 sequence (whole entry): T2 sequence (whole entry) with E15G, Q293R
Summary of the method: as §1

[4] = tested on: T4, O4F21 F44L
T4 sequence (whole entry): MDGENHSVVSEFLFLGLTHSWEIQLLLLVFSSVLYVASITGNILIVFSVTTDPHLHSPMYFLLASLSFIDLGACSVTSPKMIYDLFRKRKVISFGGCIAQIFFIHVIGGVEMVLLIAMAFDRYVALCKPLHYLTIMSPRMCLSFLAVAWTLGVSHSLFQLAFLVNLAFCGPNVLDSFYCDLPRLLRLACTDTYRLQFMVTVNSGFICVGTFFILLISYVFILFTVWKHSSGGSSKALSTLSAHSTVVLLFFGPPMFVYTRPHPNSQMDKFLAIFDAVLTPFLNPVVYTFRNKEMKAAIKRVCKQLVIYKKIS
Summary of the method: as §1

[5] = tested on: T5, O51A7 E8D
T5 sequence (whole entry): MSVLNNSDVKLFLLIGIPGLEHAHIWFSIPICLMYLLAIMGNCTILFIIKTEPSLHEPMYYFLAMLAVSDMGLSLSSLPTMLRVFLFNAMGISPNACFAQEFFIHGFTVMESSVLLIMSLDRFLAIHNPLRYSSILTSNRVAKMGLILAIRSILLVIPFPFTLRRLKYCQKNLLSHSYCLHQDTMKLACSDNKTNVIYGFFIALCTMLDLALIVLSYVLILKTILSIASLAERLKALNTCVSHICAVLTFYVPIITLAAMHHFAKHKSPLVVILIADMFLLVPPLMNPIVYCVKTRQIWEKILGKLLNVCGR
Summary of the method: as §1

[6] = tested on: T6, O51B2 C120R C209S P283S
T6 sequence (whole entry): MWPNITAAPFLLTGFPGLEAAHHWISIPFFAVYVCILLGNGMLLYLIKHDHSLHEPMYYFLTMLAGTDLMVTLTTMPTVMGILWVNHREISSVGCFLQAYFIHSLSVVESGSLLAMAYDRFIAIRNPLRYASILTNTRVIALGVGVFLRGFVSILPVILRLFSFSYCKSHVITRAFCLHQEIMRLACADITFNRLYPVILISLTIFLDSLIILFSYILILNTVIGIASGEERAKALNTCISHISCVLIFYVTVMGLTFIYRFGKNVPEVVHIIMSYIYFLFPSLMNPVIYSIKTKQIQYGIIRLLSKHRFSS
Summary of the method: as §1

[7] = tested on: T7, O51B4 M147T
T7 sequence (whole entry): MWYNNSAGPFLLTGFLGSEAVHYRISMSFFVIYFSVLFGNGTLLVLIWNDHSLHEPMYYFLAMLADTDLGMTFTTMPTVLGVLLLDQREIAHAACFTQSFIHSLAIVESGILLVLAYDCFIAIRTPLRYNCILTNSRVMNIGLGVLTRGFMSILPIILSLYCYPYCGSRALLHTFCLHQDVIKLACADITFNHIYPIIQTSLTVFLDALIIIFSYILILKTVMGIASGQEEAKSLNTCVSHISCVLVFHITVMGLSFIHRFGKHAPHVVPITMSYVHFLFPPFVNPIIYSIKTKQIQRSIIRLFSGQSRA
Summary of the method: as §1

[8] = tested on: T8, O51B4
T8 sequence (whole entry): T7 sequence (whole entry) with V36I
Summary of the method: as §1

[9] = tested on: T9, O51B5 G5S I102T P160L
T9 sequence (whole entry): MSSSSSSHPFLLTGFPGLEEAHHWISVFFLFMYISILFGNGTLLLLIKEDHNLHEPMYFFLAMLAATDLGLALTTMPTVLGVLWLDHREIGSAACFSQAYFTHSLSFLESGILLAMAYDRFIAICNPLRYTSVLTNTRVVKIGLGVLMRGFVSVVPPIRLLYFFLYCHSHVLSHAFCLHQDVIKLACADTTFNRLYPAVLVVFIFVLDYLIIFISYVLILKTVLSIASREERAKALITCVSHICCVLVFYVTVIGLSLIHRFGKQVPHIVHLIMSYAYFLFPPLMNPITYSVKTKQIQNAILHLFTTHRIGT
Summary of the method: as §1

[10] = tested on: T10, O51D1 I89V
T10 sequence (whole entry): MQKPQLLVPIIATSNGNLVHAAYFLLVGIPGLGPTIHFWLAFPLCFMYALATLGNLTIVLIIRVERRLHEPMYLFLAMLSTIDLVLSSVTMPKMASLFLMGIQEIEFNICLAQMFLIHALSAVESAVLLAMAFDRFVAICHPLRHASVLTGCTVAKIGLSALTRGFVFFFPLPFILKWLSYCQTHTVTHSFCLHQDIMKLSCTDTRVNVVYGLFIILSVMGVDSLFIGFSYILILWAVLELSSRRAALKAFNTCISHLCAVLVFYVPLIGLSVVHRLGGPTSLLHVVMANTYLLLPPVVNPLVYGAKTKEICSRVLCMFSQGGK
Summary of the method: as §1

Measured: odorant receptor agonist call

Cc1cnc(C)c(C)n1
inactive: all assays above

CCCC(S)CCOC(C)=O (centres undefined)
inactive: all assays above

CC1=C(O)C(=O)OC1C (centres undefined)
inactive: all assays above

CC1=NC(C)C(C)S1 (centres undefined)
inactive: all assays above

CCC1OC(C)=C(O)C1=O (centres undefined)
inactive: all assays above

CCC1OC(=O)C(O)=C1C (centres undefined)
inactive: all assays above

CC1=C(O)C(=O)C(C)O1 (centres undefined)
inactive: all assays above

CCCCCCC=CCCC=O
not listed: [1]
inactive: all other assays above
